Entries after “also recorded” stand apart in the source; their conditions may differ.
Legend:
SMN2 expression [1] = assay: SMN2-luciferase reporter assay; format: cell-based; settings: for activity in the luciferase reporter assay (in words): SAR statements in the text
How it was run: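 Reporter cells carrying the SMN2-luciferase construct were exposed to test compound at 0.1–50 μM, with DMSO (0.1%) controls. Luciferase signal gave dose-response curves, from which EC50 and percent maximum increase in SMN2 expression were taken. Values are mean ± S.E.M.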

[2] = system: SMN-luciferase reporter transcripts; assay: qRT-PCR analysis of SMN-luciferase reporter transcripts; format: cell-based; settings: 24 hours required for full activation
aqueous solubility = format: physicochemical
SMNΔ7 mice = assay: preliminary efficacy study in SMNΔ7 mice; format: in vivo, mouse; settings: 20 mg/kg i.p. once daily from PND 2, compared to vehicle
[3] = stability in mouse microsomes; format: in vitro ADME
[4] = system: SMN1-luciferase construct; assay: SMN1-luciferase construct expression; format: cell-based
SMN2 expression [5] = settings: hit compounds from high-throughput screening; cited from earlier work

Compound	activity in the luciferase reporter assay (in words) (SMN2 expression [1])	EC50 (SMN2 expression [1])	other results
COc1ccc2c(c1OC)C(c1cc(Br)ccc1F)CC(=O)N2 (centres unmarked) [5a]	complete loss of activity		
COc1cc2c(c(OC)c1)C(c1cc(Br)ccc1F)CC(=O)N2 (centres unmarked) [5b]	complete loss of activity		
COc1cc2c(c(OC)c1OC)C(c1ccccc1F)CC(=O)N2 (centres unmarked) [5c]	complete loss in activity	> 50 µM	
COc1cc2c(c(OC)c1OC)C(c1cccc(Br)c1)CC(=O)N2 (centres unmarked) [5d]	complete loss in activity	> 50 µM	
COc1cc2c(c(OC)c1OC)C(c1cc(F)ccc1F)CC(=O)N2 (centres unmarked) [5f]	not active	> 50 µM	
COc1cc2c(c(OC)c1OC)C(c1cc(C#N)ccc1F)CC(=O)N2 (centres unmarked) [5g]	not active	> 50 µM	
COc1cc2c(c(OC)c1OC)C(c1cc([N+](=O)[O-])ccc1F)CC(=O)N2 (centres unmarked) [5h]	not active	> 50 µM	
COc1cc2c(c(OC)c1OC)C(c1cc(C(N)=O)ccc1F)CC(=O)N2 (centres unmarked) [5i]	not active	> 50 µM	
COc1cc2c(c(OC)c1OC)C(c1cccc(Cl)c1Cl)CC(=O)N2 (centres unmarked) [5j]	inactive	> 50 µM	
COc1cc2c(c(OC)c1OC)C(c1ccc(Cl)cc1Cl)CC(=O)N2 (centres unmarked) [5k]	inactive	> 50 µM	
COc1cc2c(c(OC)c1OC)C(c1ccc(F)c(F)c1)CC(=O)N2 (centres unmarked) [5l]	inactive	> 50 µM	
COc1cc2c(c(OC)c1OC)C(c1ccc(Cl)c(Cl)c1)CC(=O)N2 (centres unmarked) [5m]	inactive	> 50 µM	
COc1cc2c(c(OC)c1OC)C(c1cc(Br)ccc1F)CC(=O)N2C (centres unmarked) [6a]	inactive		
COc1cc2c(c(OC)c1OC)C(c1cc(Br)ccc1F)C(C)C(=O)N2 (centres unmarked) [6b]	inactive		
COc1cc2c(c(OC)c1OC)C(c1cc(Cl)ccc1F)NC(=O)N2 (centres unmarked) [9a]	improved potency and efficacy; also recorded: very promising activity		amount of exon 7 included transcripts [2]: corresponding increase; amount of total SMN-luciferase reporter transcripts [2]: increased; SMN-luciferase protein expression from the SMN2-luciferase construct (SMN2 expression [1]; secondary characterisation): increased SMN-luciferase protein expression; aqueous solubility (in words) (aqueous solubility): improved aqueous solubility; ability to right themselves (SMNΔ7 mice): increase in the ability to right themselves; stability in mouse microsomes (in words) [3]: promising stability; SMN-luciferase protein expression from the SMN1-luciferase construct [4]: increased SMN-luciferase protein expression
COc1cc2c(c(OC)c1OC)C(c1ccccc1F)N(C)C(=O)N2 (centres unmarked) [9b]	less active; also recorded: partial, but not a complete, loss in activity	10 µM	Emax (SMN2 expression [1]; read-out: percent maximum increase in SMN2 expression): 100%
CCCN1C(=O)Nc2cc(OC)c(OC)c(OC)c2C1c1cccc(Cl)c1 (centres unmarked) [9c]	inactive; also recorded: partial, but not a complete, loss in activity		
COc1cc2c(c(OC)c1OC)C(c1cccc(F)c1)NC(=O)N2 (centres unmarked) [9d]	retained some activity		
COc1cc2c(c(OC)c1OC)C(c1ccc(F)cc1)NC(=O)N2 (centres unmarked) [9e]	retained some activity		

Compound	activity in the luciferase reporter assay (in words) (SMN2 expression [1])	EC50 (SMN2 expression [1])	other results
COc1cc2c(c(OC)c1OC)C(c1ccccc1Cl)NC(=O)N2 (centres unmarked) [9f]		> 50 µM	
COc1cc2c(c(OC)c1OC)C(c1ccc(Cl)cc1)NC(=O)N2 (centres unmarked) [9g]	retained some activity		
COc1ccccc1C1NC(=O)Nc2cc(OC)c(OC)c(OC)c21 (centres unmarked) [9h]		> 50 µM	
COc1ccc(C2NC(=O)Nc3cc(OC)c(OC)c(OC)c32)cc1 (centres unmarked) [9j]		> 50 µM	
COc1cc2c(c(OC)c1OC)C(c1cc(-c3ccccc3)ccc1F)NC(=O)N2 (centres unmarked) [9l]	inactive	> 50 µM	
COc1cc2c(c(OC)c1OC)C(c1cc(C#N)ccc1F)NC(=O)N2 (centres unmarked) [9m]	inactive	> 50 µM	
COc1cc2c(c(OC)c1OC)C(c1cc(F)ccc1F)NC(=O)N2 (centres unmarked) [9n]	less active		
COc1ccc(F)c(C2NC(=O)Nc3cc(OC)c(OC)c(OC)c32)c1 (centres unmarked) [9o]	inactive	> 50 µM	
COc1cc2c(c(OC)c1OC)C(c1ccc(Cl)cc1F)NC(=O)N2 (centres unmarked) [9p]	tolerated		
COc1cc(Cl)ccc1C1NC(=O)Nc2cc(OC)c(OC)c(OC)c21 (centres unmarked) [9q]	activity was restored		
COc1ccc(Cl)cc1C1NC(=O)Nc2cc(OC)c(OC)c(OC)c21 (centres unmarked) [9r]	activity was restored		
CC(C)c1cc(C(=O)Nc2ccc(F)c(Cl)c2)no1 [compound 1]			increase in expression of SMN2 (SMN2 expression [5]): 2 fold
COc1cc2c(c(OC)c1OC)C(c1cc(Br)ccc1F)CC(=O)N2 (centres unmarked) [compound 2]			increase in expression of SMN2 (SMN2 expression [5]): 2 fold
COc1cc2[nH]c(=O)nc(-c3cc(Cl)ccc3F)c2c(OC)c1OC [compound 13]	inactive		
COc1cc2c(c(OC)c1OC)C(c1cc(Cl)ccc1F)=NCC(=O)N2 [compound 14]	retained potency similar to the lead 2, although its efficacy was reduced		
COc1cc2c(c(OC)c1OC)C(c1cc(Cl)ccc1F)OC(=O)N2 (centres unmarked) [compound 16]	encouraging activity		
COc1cc2c(c(OC)c1OC)C(c1cc(Cl)ccc1F)OCC(=O)N2 (centres unmarked) [compound 19]	improved potency and efficacy		aqueous solubility (in words) (aqueous solubility): improved aqueous solubility; stability in mouse microsomes (in words) [3]: poor
COc1cc2c(c(OC)c1OC)C(c1cc(Cl)ccc1F)OCC(=O)N2C (centres unmarked) [compound 21]	not tolerated		
COc1cc2c(c(OC)c1OC)C(C)(c1cc(Cl)ccc1F)OCC(=O)N2 (centres unmarked) [compound 23]	not tolerated		

Source: publication PMC5701662 (Bioorganic & medicinal chemistry letters, 2017)
